Measured values gathered from unrelated publications.
Compare with care: the assays were run in different laboratories.
KCNH2: Voltage-gated inwardly rectifying potassium channel KCNH2 (KCNH2, Homo sapiens, UniProt Q12809)

CC(=O)N1CCC(C(=O)N2CCN3C(=O)c4cc(-c5ccccc5)ccc4NC(=O)C3C2)CC1 (stereo not shown)  inhibition (KCNH2; ion current, inhibitor, patch clamp; HEK293; 0.1 µM): 2.6%
O=C(COc1ccc(Cl)cc1)NC12CC(c3nnc([C@H]4C[C@@H](OC(F)(F)F)C4)o3)(C1)C2  Tmax (human, plasma; oral, 100 mg, single dose, fasted, healthy volunteers): 24 h
N[C@H]1C(O)O[C@H](CO)[C@@H](O)[C@@H]1O (stereo partly shown)  viability (Caco-2; cell growth or viability, CCK-8; 10 mM): 102%
CN1C[C@H](COc2nccc3c(NCc4ccco4)cc(Cl)nc23)OC1=O  inhibition (KCNH2; ion current, inhibitor; HEK293; 10 µM): 21.4%
CCOC(=O)C1=C(CN2CCC[C@@H]2C(=O)Nc2ccc(B(O)O)cc2)NC(c2nccs2)=N[C@H]1c1ccc(F)cc1Br  inhibition (KCNH2; ion current, inhibitor, patch clamp; HEK293; 3 µM, pH 7.4): 31.8%
COc1nc(-c2cccc(-c3ccccc3)c2C)ccc1CNCCNC(=O)CCCCCCCCCCC(=O)N1CCN(CCNC(=O)c2cc3c(=O)n4cccc(C)c4nc3n(CCc3cccs3)c2=N)CC1  MRT(0-inf) (male Sprague-Dawley rat, plasma; oral, 40 mg/kg): 13.6 h
COc1cccc(OC)c1-c1cc(C(=O)NC2(C(=O)O)C3CC4CC(C3)CC2C4)nn1-c1ccc(C(=O)N(C)CCCN(C)CCCN(C)C(=O)CN2CCN(CC(=O)[O-])CCN(CC(=O)[O-])CCN(CC(=O)[O-])CC2)cc1C(C)C.[177Lu+3] (stereo not shown)  tracer uptake (HT-29; pancreas; 7 days, tumour-bearing): 0.28 %ID/g
C[C@H]1Oc2cc(cnc2N)-c2c(nn(C)c2C#N)CN(C)C(=O)c2ccc(F)cc21  MRT(0-t) (male Sprague-Dawley rat, plasma; oral, 50 mg/kg, single dose): 11.9 h
COc1ccc2c(c1)CN(C(=O)CCN1CCC(Cc3ccccc3)CC1)CC[S@@+]2[O-]  Tmax (male human, plasma; intravenous, 0.01 mg/kg, healthy volunteers): 0 h
CC(C)n1cc(C#N)c2cc(-n3cc(C(=O)O)cn3)ccc21  Tmax (human, plasma; oral, 300 mg, single dose, fasted, healthy volunteers): 4.01 h
